# Assay outcomes: PubChem, Johns Hopkins Ion Channel Center
# Most compounds without a hit are left out; they make up all but 3.1% or so of the library.
# KCNK3 inh – human KCNK3 channel inhibition, primary screen | O14649 | CHO-KCNK3 thallium flux, FluxOR fluorescence; active compounds read low | B-score at 10 µM | actives 0.84% (n = 340,000);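 active = B-score under library mean minus 4 SD, starting fluorescence ratio at most library mean plus 5 SD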;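 also: more negative B-score means stronger inhibition of thallium flux through KCNK3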
# KCNQ1 act – potentiates or activates the human KCNQ1 potassium channel | CHO-K1 KCNQ1, thallium flux FluxOR fluorescence; active compounds read high | actives 0.35% (n = 310,000) | P51787 | B-score at 10 µM;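 active = fluorescence ratio B-score, a plate-corrected score, at least three library SD, with initial intensity B-score within 5 SD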
# Target sequence (P51787 whole entry, looked up): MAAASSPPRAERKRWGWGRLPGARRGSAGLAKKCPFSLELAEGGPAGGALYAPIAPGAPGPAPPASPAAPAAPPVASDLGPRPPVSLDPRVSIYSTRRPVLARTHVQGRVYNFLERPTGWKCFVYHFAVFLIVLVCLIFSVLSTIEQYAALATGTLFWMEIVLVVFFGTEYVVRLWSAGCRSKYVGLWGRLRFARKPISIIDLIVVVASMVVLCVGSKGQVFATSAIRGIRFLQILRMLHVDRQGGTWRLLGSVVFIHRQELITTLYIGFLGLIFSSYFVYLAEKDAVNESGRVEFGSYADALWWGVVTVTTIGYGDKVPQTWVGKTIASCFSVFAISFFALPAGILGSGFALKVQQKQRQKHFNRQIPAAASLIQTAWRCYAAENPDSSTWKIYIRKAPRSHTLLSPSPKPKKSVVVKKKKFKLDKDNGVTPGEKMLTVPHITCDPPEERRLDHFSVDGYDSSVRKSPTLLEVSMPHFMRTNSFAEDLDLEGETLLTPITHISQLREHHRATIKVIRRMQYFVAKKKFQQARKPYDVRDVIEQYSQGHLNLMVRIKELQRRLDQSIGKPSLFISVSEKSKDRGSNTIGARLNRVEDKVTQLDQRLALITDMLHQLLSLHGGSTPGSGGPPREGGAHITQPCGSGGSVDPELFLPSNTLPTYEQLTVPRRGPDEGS
#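 System: CHO-K1 cells stably expressing KCNQ1 / Medium: assay buffer for compound exposure, DMSO matched across wells / Reagent: thallium- and potassium-containing depolarizing buffer / Compound: one concentration, matched DMSO / Incubation: 20 min compound pretreatment at room temperature / Measured by: kinetic FluxOR fluorescence, 10 s baseline plus 110 s post-stimulus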
# KCNQ1 block – blocks the human KCNQ1 potassium channel; P51787; CHO-K1 KCNQ1, FluxOR thallium flux fluorescence; active compounds read high; B-score at 10 µM; actives 1.3% (n = 310,000); AID 2642;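 active = compounds whose thallium flux B-score, printed positive for inhibition, exceeds three library SD while starting fluorescence stays within three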;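 also: channel opened by potassium depolarization with thallium stimulus after 20 min compound exposure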
# hERG protect – hERG (human) protection from proarrhythmic block. Q12809. CHO-hERG, FluxOR thallium flux, dofetilide IC70 present. activation (rescue from dofetilide block), less the hit threshold, % at 10 µM. actives 0.51% (n = 310,000). AID 1511;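 active = activation above the mean of controls blocked by dofetilide plus 5 SD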;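 also: thallium influx through hERG after potassium depolarization seen as dye fluorescence rise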
# KCNK9 inh – inhibitors of human KCNK9 two-pore domain potassium channel; HEK293 KCNK9, FluxOR thallium flux fluorescence; active compounds read low; B-score at 10 µM; actives 1.2% (n = 310,000);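 active = ratio B-score over 3 SD below the library mean, with starting fluorescence within 5 SD of its mean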;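 also: negative B-score means less thallium flux so channel inhibition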
# KCNK3 inh conf – human KCNK3 channel inhibition, confirmation assay | shares compounds with KCNK3 inh | ratio percent of control, % at 10 µM | CHO-KCNK3 thallium flux, FluxOR fluorescence; 0% buffer, 100% carvedilol maximal block | actives 99% (n = 2,400) | AID 651638;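 active = ratio percent of control, averaged over triplicates, above buffer control mean plus 5 SD, cut at about 64% in these data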;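 also: ratio is the fluorescence rise from min to max over baseline after thallium stimulus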
# KCNK3 uninduced – counter-screen for KCNK3 inhibitors: effect in non-induced cells | shares compounds with KCNK3 inh | non-induced KCNK3 parental cells, FluxOR thallium flux; active compounds read low | thallium flux ratio (lower = more inhibition) at 10 µM | actives 40% (n = 2,400);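 active = thallium flux ratio, averaged over three wells, more than 5 SD below the buffer control mean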;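 also: host cells are CHO cells without KCNK3 induction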
# Numbers stand for hits; n = inactive; x = not tested or not shown.
SMILES,KCNK3 inh,KCNQ1 act,KCNQ1 block,hERG protect,KCNK9 inh,KCNK3 inh conf,KCNK3 uninduced
N#Cc1cccc(C(c2nnnn2C2CCCC2)N2CCCCCC2)c1 (stereo not drawn),-15,n,n,n,-7.2,93,n
CNC(=O)/C(C#N)=C/c1c(N2CCN(c3ccccc3)CC2)nc2c(C)cccn2c1=O,n,n,n,n,n,x,x
O=C(NC(=S)N1CCN(C/C=C/c2ccccc2)CC1)c1cccnc1,n,n,n,n,n,x,x
Cc1ccc2c(CN(C)Cc3cccc(Cl)c3)cc(=O)oc2c1C,-8.7,n,n,n,n,126,n
CC(C)(C)OC(=O)NCCCCCNC(=O)c1[nH]cnc1C(=O)N[C@@H](CCCCNC(=O)OC(C)(C)C)C(=O)OC(C)(C)C,n,n,n,n,n,x,x
CCOC(=O)C1=C(Cc2ccc(C)cc2)C(=O)c2ccccc2C1=O,x,n,n,n,n,x,x
CC1CCCCC1NC(=O)c1ccc2c(c1)[nH]c(=O)n2C1CCCC1 (stereo not drawn),-9.5,n,n,n,n,105,n
O=C(CSc1cccc[n+]1[O-])NC1CCCCC1,n,x,x,x,x,x,x
COc1ccc(OC2CCN(C(=O)Nc3ccc(C)cc3)CC2)cc1,n,n,n,n,n,x,x
c1ccc(CCNc2ncnc3scc(C4COc5ccccc5O4)c23)cc1 (stereo not drawn),-9.1,n,n,n,n,127,0.12
O=C(Nc1ccccc1C(=O)O)c1cc(S(=O)(=O)Nc2cccc(F)c2)ccc1Cl,n,n,n,n,n,x,x
Cc1c(NC(=O)C(C)OC(=O)c2ncc(Cl)c(Cl)c2Cl)c(=O)n(-c2ccccc2)n1C (stereo not drawn),n,n,n,n,n,x,x
COC(=O)c1ccc2c(c1)C(C)(C)C(/C=C/c1ccc(OC)c(OC)c1OC)=[N+]2C,-12,n,7,n,n,117,0.09
Clc1cccc(CSc2nnc(-c3ccccn3)n2Cc2ccco2)c1,n,n,n,n,n,x,x
CCCCNc1c(-c2ccc(SC(C)CC)c(OC)c2)nc2ccc(Cl)cn12 (stereo not drawn),n,x,x,x,x,x,x
N#C/C(=C\c1ccc(N2CCOCC2)o1)c1ccccc1,-9,n,n,n,n,144,0.081
Cc1cc2oc(=O)cc(CN(C)Cc3ccccc3Cl)c2cc1C,-10,n,6,n,n,57,n
CCC1SC2=NC(C)=C(C(=O)OC)C(c3ccc(C(=O)OC)cc3)N2C1=O (stereo not drawn),n,n,n,n,n,x,x
COc1ccc(C(=O)NCCn2cc(SCC(=O)NCC3CCCO3)c3ccccc32)cc1OC (stereo not drawn),n,n,n,n,n,x,x
Cc1cc2oc(=O)cc(CN(C)Cc3cccc(F)c3)c2cc1Cl,-11,n,n,n,n,100,n
CCS(=O)(=O)N1CCN(c2ncnc3sc(C)c(C)c23)CC1,n,n,n,n,n,x,x
COc1ccccc1/C=N/Nc1cc(C)nc2ccc(C)cc12,n,n,n,n,n,x,x
COC(=O)C1=C(C)N=C2SCCC(=O)N2C1c1ccc(C(=O)OC)cc1 (stereo not drawn),-8.9,n,n,n,n,78,0.15
COc1cccc2cc(CC(=O)c3cc(C)ccc3C)c(=O)oc12,-9.6,n,n,n,n,82,n
O=C(OCCc1ccccn1)c1cccc([N+](=O)[O-])c1,n,x,x,x,x,x,x
SMILES,KCNK3 inh,KCNQ1 act,KCNQ1 block,hERG protect,KCNK9 inh,KCNK3 inh conf,KCNK3 uninduced
CSc1cccc(NC(=O)/C=C/c2cccc(Cl)c2)c1,-11,n,11,n,n,128,0.16
CC(=O)Nc1cccc(NC(=O)c2ccccc2OCc2ccccc2)c1,-10,n,n,n,n,111,n
COc1ccc(CC(=O)Nc2ccc(C)c(S(=O)(=O)N3CCCCCC3)c2)cc1,n,x,x,x,x,x,x
Cn1c(SCc2cccc(Br)c2)nc2ccccc2c1=O,-10,n,n,n,n,160,0.082
C/C(=N\OCc1nc2ccccc2c(=O)n1/N=C/c1cc([N+](=O)[O-])ccc1O)c1ccccc1,-9.1,n,6,n,n,95,0.12
COc1ccc(C(=O)Nc2cccc(C)n2)cc1S(=O)(=O)N1CCCc2ccccc21,n,x,x,x,x,x,x
CCOC(=O)Nc1cccc(NC(=O)c2ccccc2F)c1,-8.8,n,n,n,n,100,n
COC(=O)[C@@]12CCCN1[C@H](c1ccc(-c3ccc4c(c3)OCO4)cc1)[C@H]1C(=O)N(C)C(=O)[C@H]12,n,x,x,x,x,x,x
Cc1nc(-c2cccc(NC(=O)c3cccs3)c2)cs1,n,n,n,n,n,x,x
Oc1ccccc1-c1csc(-c2ccccc2)n1,-9.1,n,n,n,-6.6,115,0.14
Cc1cccc(C(=O)NCC(=O)OCCOc2ccccc2Cl)c1,-9.1,n,n,n,n,86,n
Cc1nc(C(=O)Nc2cccc(Cl)c2)nn1-c1cc(OC(C)C)c(Cl)cc1Cl,-8.9,n,n,n,n,96,n
CCN(c1cccc(C)c1)S(=O)(=O)c1ccc(-c2cc(C)no2)s1,-8.8,n,n,n,n,103,n
COc1ccc2c(CC(=O)NNC(=O)c3cccs3)coc2c1,n,x,x,x,x,x,x
CCOC(=O)c1sc(NC(=O)C(CC)OC(=O)C(CC(C)C)NC(=O)c2ccccc2)nc1C (stereo not drawn),-11,n,n,n,n,108,n
CCn1c2ccccc2c2cc(NC(=O)c3ccco3)ccc21,-9.5,n,n,n,n,114,n
Cc1ccc(C)c(C(=O)N(Cc2nc(-c3ccc(Cl)cc3)no2)C(C)C)c1,-8.8,n,n,n,n,115,n
COc1ccc(C(=O)NCc2ccccc2CN2CCCC2)cc1S(=O)(=O)Nc1ccc(C)cc1,n,x,x,x,x,x,x
CCCCCCCOC(=O)c1ccc(OC(=O)c2cccnc2)cc1,-9.4,n,n,n,n,136,0.14
CN(C)C1=NC[C@H](Cc2ccccc2)N1CC1CCCC1,n,x,x,x,x,x,x
COc1ccccc1N(C)S(=O)(=O)c1ccc(C(=O)Nc2cccc(Br)c2)cc1,-12,x,x,x,x,125,n
COc1ccccc1-n1c(SCC(=O)Nc2ccccc2F)nc2[nH]ncc2c1=O,-9.6,n,n,n,n,114,n
COc1ccc(-c2nnc(Nc3nc4c(OC)cccc4s3)o2)c(OC)c1,n,n,n,n,n,x,x
Nc1nc(-c2ccccc2)c(-c2ccccc2)o1,n,n,n,n,n,x,x
